Source: ChEMBL document CHEMBL1671831, “TSPO 18 kDa (PBR) Targeted Photosensitizers for Cancer Imaging (PET) and PDT” (ACS Med Chem Lett, 2011)
Each block holds one molecule with its values, some of them ahead of it. Calls of active or inactive are those of the source. The rule behind the calls is not given here.

What was measured:
[1] = molecular target: T1, Translocator protein (Homo sapiens, UniProt P30536); experiment: Displacement of [3H]-PK11195 from PBR after 1 hr by scintillation counting
[2] = system: MDA-MB-231; experiment: Antitumor activity against human MDA-MB-231 cells xenografted in SCID mouse assessed as tumor free mouse at 5 umol/kg measured on day 60; format: functional
[3] = system: MDA-MB-231; experiment: Cellular uptake in human MDA-MB-231 cells at 0.1 uM by fluorescence spectroscopy; format: ADME, cell-based; conditions: mda-mb-231, 0.1 µM
Summary of the method: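 MDA-MB-231 cells. Uptake measured by fluorescence spectroscopy with excitation at 412 nm and emission scanned from 550 to 750 nm (maximum at 678 nm). Conjugate uptake compared with and without the TSPO ligand PK 11195 analogue.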

[4] = system: MDA-MB-231; experiment: Drug level in human MDA-MB-231 cells xenografted in SCID mouse after 24 hrs by microPET analysis; format: functional, cell-based
Summary of the method: (§1)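 Scid mice bearing MDA-231 tumours given the 124I-labelled conjugate at 50 μCi (about 40 ng) per mouse. MicroPET coronal emission imaging at 24, 48, 72 and 96 h after injection, plus biodistribution with three mice per group. Mean with standard deviation.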

[5] = molecular target: T1, Translocator protein; experiment: Binding affinity to PBR
[6] = Drug level in human U87 cells xenografted in BALB/c mouse after 24 hrs […]; format: ADME, cell-based, U-87MG ATCC; conditions: in vivo, in the assay text read “nude mouse” for “BALB/c mouse”
Summary of the method: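 Nude mice bearing U87 tumours given the 124I-labelled agent. Tumour and organ uptake taken by biodistribution 24 h after injection. Mean with standard deviation.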

[7] = system: Liver; experiment: Drug level in […] cells xenografted BALB/c mouse liver after 24 hrs by microPET analysis; format: ADME, cell-based; conditions: in vivo
Summary of the method: (§2)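 Balb/c mice bearing EMT6 tumours given the 124I-labelled agent. Uptake in organs and tumour taken by biodistribution 24 h after injection, with microPET coronal emission imaging. Mean with standard deviation.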

[8] = system: Heart; experiment: Drug level in […] cells xenografted BALB/c mouse heart after 24 hrs by microPET analysis; format: ADME, cell-based; conditions: in vivo; summary of the method: as §2
[9] = system: Spleen; experiment: Drug level in […] cells xenografted BALB/c mouse spleen after 24 hrs by microPET analysis; format: ADME, cell-based; conditions: in vivo; summary of the method: as §2
[10] = system: Lung; experiment: Drug level in […] cells xenografted BALB/c mouse lungs after 24 hrs by microPET analysis; format: ADME, cell-based; conditions: in vivo; summary of the method: as §2
[11] = system: Blood; experiment: Drug level in […] cells xenografted BALB/c mouse blood after 24 hrs by microPET analysis; format: ADME, cell-based; conditions: in vivo; summary of the method: as §2
[12] = system: Muscle tissue; experiment: Drug level in […] cells xenografted BALB/c mouse muscle after 24 hrs by microPET analysis; format: ADME, cell-based; conditions: in vivo; summary of the method: as §2
[13] = system: Brain; experiment: Drug level in […] cells xenografted BALB/c mouse brain after 24 hrs by microPET analysis; format: ADME, cell-based; conditions: in vivo; summary of the method: as §2
[14] = system: Kidney; experiment: Drug level in […] cells xenografted BALB/c mouse kidney after 24 hrs by microPET analysis; format: ADME, cell-based; conditions: in vivo; summary of the method: as §2
[15] = Drug level in […] cells xenografted BALB/c mouse gut after 24 hrs by microPET analysis; format: ADME, cell-based; conditions: in vivo; summary of the method: as §2
[16] = system: Stomach; experiment: Drug level in […] cells xenografted BALB/c mouse stomach after 24 hrs by microPET analysis; format: ADME, cell-based; conditions: in vivo; summary of the method: as §2
[17] = system: MDA-MB-231; experiment: Drug level in human MDA-MB-231 cells xenografted in SCID mouse after 48 to 96 hrs by microPET analysis; format: functional, cell-based; conditions: tested as the 124I-labelled form; summary of the method: as §1

T1 sequence (P30536 whole entry): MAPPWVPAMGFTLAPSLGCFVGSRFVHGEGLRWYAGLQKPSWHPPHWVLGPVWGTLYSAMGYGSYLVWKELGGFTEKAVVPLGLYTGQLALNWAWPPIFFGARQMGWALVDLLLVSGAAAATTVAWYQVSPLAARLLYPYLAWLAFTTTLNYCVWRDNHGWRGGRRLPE

SMILES: C=Cc1c(C)c2cc3nc(c4c5[nH]c(cc6nc(cc1[nH]2)C(C)=C6CC)c(C)c5C(=O)C4)[C@@H](CCC(=O)NCCN)[C@@H]3C
- IC50 [1]: 5600 nM

SMILES: C=Cc1c(C)c2cc3nc(c4c5[nH]c(cc6nc(cc1[nH]2)C(C)=C6CC)c(C)c5C(=O)C4)[C@@H](CCC(=O)N(C)CCCCCCN(C)C(=O)c1cc2ccccc2c(-c2ccccc2I)n1)[C@@H]3C
- IC50 [1]: 210 nM

SMILES: CCC(C)N(C)C(=O)c1cc2ccccc2c(-c2ccccc2[124I])n1 (stereo unspecified)
- Drug uptake [6]: Not Active

SMILES: CCC(C)N(C)C(=O)c1cc2ccccc2c(-c2ccccc2I)n1 (stereo unspecified)
- Drug uptake [7]: Not Active
- Drug uptake [8]: Not Active
- IC50 [1]: 620 nM
- Drug uptake [9]: Not Active
- Drug uptake [10]: Not Active
- Drug uptake [11]: Not Active
- Drug uptake [12]: Not Active
- Drug uptake [13]: Not Active
- Drug uptake [14]: Not Active
- Drug uptake [15]: Not Active
- Drug uptake [16]: Not Active

SMILES: C=Cc1c(C)c2cc3nc(c4c5[nH]c(cc6nc(cc1[nH]2)C(C)=C6CC)c(C)c5C(=O)C4)[C@@H](CCC(=O)NCCCCCCN)[C@@H]3C
- Activity [2]: 0%
- IC50 [1]: 25000 nM
- Drug uptake [3]: Active

SMILES: CCCCCCOC(C)c1c(C)c2cc3nc(c4c5[nH]c(cc6nc(cc1[nH]2)C(C)=C6CC)c(C)c5C(=O)C4)[C@@H](CCC(=O)NCCCCCCNC(=O)c1cc2ccccc2c(-c2ccccc2I)n1)[C@@H]3C (stereo partly specified)
- Drug uptake [4]: Active
- Drug uptake [17]: Active

Second part, led by results:

- IC50 [1]: 2200 nM
SMILES: C=Cc1c(C)c2cc3nc(c4c5[nH]c(cc6nc(cc1[nH]2)C(C)=C6CC)c(C)c5C(=O)C4)[C@@H](CCC(=O)NCCNC(=O)c1cc2ccccc2c(-c2ccccc2I)n1)[C@@H]3C

- IC50 [1]: 310 nM
- Drug uptake [3]: Active
- Kd [5]: 40 nM
SMILES: C=Cc1c(C)c2cc3nc(c4c5[nH]c(cc6nc(cc1[nH]2)C(C)=C6CC)c(C)c5C(=O)C4)[C@@H](CCC(=O)NCCCCCCNC(=O)c1cc2ccccc2c(-c2ccccc2I)n1)[C@@H]3C
- Activity [2]: 20%
- Drug uptake [4]: Active

- IC50 [1]: 1000 nM
SMILES: C=Cc1c(C)c2cc3nc(c4c5[nH]c(cc6nc(cc1[nH]2)C(C)=C6CC)c(C)c5C(=O)C4)[C@@H](CCC(=O)N(C)CCN(C)C(=O)c1cc2ccccc2c(-c2ccccc2I)n1)[C@@H]3C
